Laboratory results: PubChem BioAssay AID489015 (The Scripps Research Institute Molecular Screening Center, 2010)
Calls of active or inactive are those of the source.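 Rule for the calls: active = malaria parasite growth inhibition in red cells reaching a set limit in at least one replicate; inactive = below that limit in every replicate.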

Tested on: P. falciparum 3D7 in RBCs, 3H-hypoxanthine incorporation, 48 h
Assay: single-dose antimalarial blood-stage activity – cell-based, radiolabel, RBCs, powder samples, M18AAP inhibitor project, late-stage follow-up (AID 489015)
Details: at 10 µM; stronger effect = higher value
Outline: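 schedule = 48 h compound exposure, 37 °C, 5% CO2, 5% O2 | assay system = P. falciparum 3D7 in erythrocytes | signal = 3H-hypoxanthine uptake, beta counting | read-out = percent growth inhibition versus vehicle-treated parasites, minus uninfected-RBC background | replication = triplicate wells per compound, two to three independent experiments | control set = vehicle-treated parasites and uninfected RBCs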

Compound | growth inhibition
CS(=O)(=O)c1ccc2c(c1)sc1nc(=O)c(/C=C3/C=CC(=O)C(O)=C3)c(N)n12 | 22.6% (inactive)
Cc1cc(OCC(=O)Nn2cnnc2)ccc1Br | 3.67% (inactive)
Cc1ccc(Cl)cc1NC(=S)Nn1cnnc1 | 0% (inactive)
Cc1ccc([N+](=O)[O-])cc1-c1[nH]c(-c2ccc(O)c(O)c2)nc1-c1ccccc1 | 4.11% (inactive)
O=C(Nc1ccc(Cl)c(Cl)c1)Nn1cnnc1 | 5.67% (inactive)
CN1CCc2cccc3c2[C@@H]1Cc1ccc(O)c(O)c1-3 | 87%
Cc1cccc(NC(=S)Nn2cnnc2)c1C | 16.5% (inactive)
Cc1cc(C)cc(C(=O)n2cnnc2N)c1 | 44.8%
O=c1[nH]c(CSc2ncn[nH]2)nc2ccccc12 | 1.83% (inactive)
O=C(CSc1ncn[nH]1)OCN1C(=O)c2ccccc2C1=O | 3% (inactive)
COc1cc(Br)cc(/C=N/c2ncn[nH]2)c1O | 4.83% (inactive)
COc1cc([N+](=O)[O-])ccc1NC(=O)Nn1cnnc1 | 0% (inactive)
O=S(=O)(Nn1cnnc1)c1ccccc1 | 3% (inactive)
O=C(Nn1cnnc1)c1ccccc1-c1ccccc1 | 0.5% (inactive)
Oc1cc(O)c2c(c1)O[C@H](c1ccc(O)c(O)c1)[C@H](O)C2 | 1% (inactive)
O=C(Nc1ccc([N+](=O)[O-])cc1)Nn1cnnc1 | 28.7% (inactive)
Oc1ccc(-c2csc(-c3ccccc3)n2)cc1O | 20.6%
O=C(Nc1ccc(Cl)cc1Cl)Nn1cnnc1 | 0% (inactive)
COC(=O)c1cc(C(=O)Nn2cnnc2)cc([N+](=O)[O-])c1 | 0% (inactive)
COc1cc([N+](=O)[O-])ccc1NC(=S)Nn1cnnc1 | 8.67% (inactive)
Oc1ccc(C2=Nn3c(nnc3-c3ccco3)SC2)cc1O | 20.8% (inactive)
O=c1c2c([N+](=O)[O-])cc([N+](=O)[O-])cc2sn1Cc1ccccc1 | 5.11% (inactive)
Cc1ccc(NC(=S)Nn2cnnc2)c(C)c1 | 0% (inactive)
Cc1c(Cl)cccc1NC(=O)Nn1cnnc1 | 9.17% (inactive)
OC(Cn1cnnc1)c1ccccc1 (stereo unspecified) | 0% (inactive)
Br/C(C=Nn1cnnc1)=C\c1ccccc1 | 71.8%

Compound | growth inhibition
Cc1nc2ccccn2c1C(=O)NNC(=O)Nc1ccccc1 | 0.667% (inactive)
COC(=O)CN(n1cnnc1)S(=O)(=O)c1ccc(C)cc1 | 0% (inactive)
O=C(CSc1nn(-c2ccccc2)c(=S)s1)Nn1cnnc1 | 0% (inactive)
O=C(Nn1cnnc1)c1csc2ccccc12 | 0% (inactive)
COc1ccc2nc(C)cc(SCC(=O)N/N=C/c3ccc(O)c(O)c3)c2c1 | 3.22% (inactive)
O=c1c(O)c(-c2ccc(O)c(O)c2)oc2cc(O)cc(O)c12 | 0% (inactive)
O=C(CSc1nc2ccccc2c(=O)[nH]1)c1ccc(O)c(O)c1 | 8.89% (inactive)
O=C(COc1ccccc1C(=O)N/N=C/c1ccc(O)c(O)c1)N/N=C/c1ccc(O)c(O)c1 | 66%
O=C(CSc1nnc(-c2ccccc2)o1)Nn1cnnc1 | 11% (inactive)
O=C(O)c1ccc(O)c(O)c1 | 7.17% (inactive)
CC1(C)CC2(CC(c3ccccc3F)c3ccc(O)c(O)c3O2)NC(=S)N1 (stereo unspecified) | 0.167% (inactive)
Cc1nc(-c2ccc(O)c(O)c2)cs1 | 0.778% (inactive)
Oc1ccc(/C=C/c2cc(O)cc(O)c2)cc1 | 1.33% (inactive)
Nc1nncn1C(=O)CCCOc1ccc(Cl)cc1Cl | 3.17% (inactive)
CC1=NNC(=O)/C1=C\c1cn(-c2ccccc2)nc1-c1ccc(F)cc1 | 20.7% (inactive)
O=C(Nc1cccc(C(F)(F)F)c1)Nn1cnnc1 | 0% (inactive)
O=C(Nc1ccc(Br)cc1Cl)Nn1cnnc1 | 4.67% (inactive)
O=C(O)CSc1ncn[nH]1 | 2.83% (inactive)
CCc1ccccc1NC(=S)Nn1cnnc1 | 0% (inactive)
O=C(O)c1cn[nH]c1-n1cnnn1 | 3.83% (inactive)
O=C(Nc1ccccc1Cl)Nn1cnnc1 | 7.83% (inactive)
CCC(C)c1ccc(O)c(N)c1 (stereo unspecified) | 95.1%
COc1cccc2c(SCC(=O)N/N=C/c3ccc(O)c(O)c3)cc(C)nc12 | 1.5% (inactive)
COc1cccc(-c2cc(C(=O)Nn3cnnc3)c3ccccc3n2)c1 | 7.11% (inactive)
CC(C)n1c(SCC(=O)Nc2nncs2)nnc1-c1ccco1 | 1.33% (inactive)
O=C(NC(=S)Nn1cnnc1)c1ccccc1Br | 0% (inactive)

Compound | growth inhibition
CCN(CC)S(=O)(=O)c1ccc(C(=O)Nn2cnnc2)cc1 | 0.5% (inactive)
O=c1[nH]c(=S)[nH]c(O)c1/C=C1\C=c2ccccc2=N1 | 2.67% (inactive)
CCOC(=O)C1=C(CS(=O)(=O)c2ccc(F)cc2)NC(=O)NC1c1ccc(O)c(O)c1 (stereo unspecified) | 0.667% (inactive)
Cc1ccc(Cl)cc1NC(=O)Nn1cnnc1 | 2.5% (inactive)
Cc1ccc(-n2c(O)c(/C=N/n3cnnc3)c3ccccc3c2=O)cc1 | 3.33% (inactive)
COC(=O)CN(n1cnnc1)S(=O)(=O)c1ccccc1 | 1.67% (inactive)
COc1ccc(Cl)cc1NC(=O)Nn1cnnc1 | 5.83% (inactive)
Oc1ccc(CCNc2c3ccccc3nc3ccccc23)cc1O | 96.3%
CC1(C)CC(=O)c2c(oc3cc(O)c(O)cc23)C1 | 2.83% (inactive)
Oc1ccc(-c2csc(-c3cccnc3)n2)cc1O | 7.67% (inactive)
NCCc1ccc(O)c(O)c1 | 0.5% (inactive)
O=[N+]([O-])c1cc([N+](=O)[O-])c2cccnc2c1Oc1ccccc1O | 13.4% (inactive)
O=C(CNC(=O)c1ccccc1)NCCc1ccc(O)c(O)c1 | 0.333% (inactive)
O=C(CSc1ncn[nH]1)Nc1nc(-c2ccccc2)ns1 | 4.5% (inactive)
COC(=O)CN(n1cnnc1)S(=O)(=O)c1ccccc1Cl | 4.5% (inactive)
CN1C(=O)N(c2cccc3ccccc23)C(n2cncn2)C1(C)C (stereo unspecified) | 0% (inactive)
Cc1cc(C)n2c(=S)[nH]nc2n1 | 35.6%
O=C(Nc1cccc(Cl)c1Cl)Nn1cnnc1 | 1% (inactive)
COc1ccc(NC(=O)NNC(=O)CCc2ccc(O)c(O)c2)cc1OC | 5.67% (inactive)
Oc1ccc(-c2cn3ccccc3n2)cc1O | 5.33% (inactive)
O=C(Nc1cc(Cl)ccc1Cl)Nn1cnnc1 | 1.5% (inactive)
S=C(Nc1cc(Cl)ccc1Cl)Nn1cnnc1 | 0% (inactive)
Cc1cc(=O)[nH]c(SCC(=O)c2ccc(O)c(O)c2)n1 | 0.833% (inactive)
COc1ccc(C(=O)n2cnnc2N)cc1 | 2.5% (inactive)
